Only some compounds are listed: those with a hit (about 5.1% of all), similar ones and a draw of the others.
APP 5'UTR act – activates APP 5'UTR luciferase reporter | SH-SY5Y APP 5'UTR luciferase reporter, luminescence; zero percent = DMSO vehicle wells | activation, % at 2 µM | 1% of 190,000 active | AID 1276;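 active = activation above a set limit, based on mean plus 3 SD of controls, cut at about 140% in these data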
STAT1 inh – inhibitors of IFN-gamma induced STAT1 signaling; inhibition, % at 5.5 µM; 0.35% of 200,000 active; NIH 3T3 STAT1-luciferase reporter, luminescence; AID 920;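 active = inhibition above a set limit, the mean inhibition across all tested compounds plus 3 SD, cut at about 34% in these data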;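 also: 0% = IFN-gamma with DMSO and 100% = IFN-gamma with 300 µM nifuroxazide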
STAT3 inh – reduces IL-6 driven STAT3 reporter signal. AID 862. inhibition, % at 5.5 µM. U3A cells, IL-6 STAT3-luciferase reporter, luminescence; host cell line lacks STAT1. 0.89% of 190,000 active;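 active = inhibition above the mean inhibition across all screened compounds plus 3 SD, cut at about 44% in these data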;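 also: 0% = DMSO only wells and 100% = 100 µM nifuroxazide control wells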
NF-kB expr up – compounds increasing NF-kB expression in human neuronal cells. NF-kB reporter expression; hits give high values. fold change at 12.5 µM. 1.6% of 190,000 active. AID 1239; in the data active = fold change above about 3.3
STAT1 activator – activators of IFN-gamma induced STAT1 signaling. 2.6% of 200,000 active. AID 932. activation (% of control), % at 5.5 µM. NIH 3T3 STAT1-luciferase reporter, luminescence; 100% = IFN-gamma alone, no compound;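 active = activation above the screen-wide mean activation plus 3 SD, cut at about 130% in these data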;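 also: raw ratio to IFN-gamma control signal so 100% means no change and 0% no light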
STAT3 act – increases IL-6 driven STAT3 reporter signal | AID 871 | activation (% of control), % at 5.6 µM | 0.91% of 190,000 active | U3A cells, IL-6 STAT3-luciferase reporter, luminescence; 100% = signal with IL-6 EC80 alone;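 active = activation above the screen-wide mean of compound activation plus 3 SD, cut at about 130% in these data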;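 also: 0% = background luminescence of wells with medium and substrate only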
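Material: STAT1-lacking human U3A cells, STAT3 luciferase reporter | Benchmarks: IL-6-only wells as 100% reference | Probe or stimulus: IL-6 (33 ng/mL) | Timing: Compound 1 h, then IL-6 6 h at 37 °C | Detection: Luminescence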
* marks the source's active call; other numbers are inactive results; · = no result given.

SMILES	APP 5'UTR act	STAT1 inh	STAT3 inh	NF-kB expr up	STAT1 activator	STAT3 act
COc1cc2c(cc1OC)-c1cc(N3CCCCCC3)nc(=O)n1CC2	13	-4	-13	0.71	104	114
CC(=O)c1cccc(NC(=O)C(=O)Nc2cccc3ccccc23)c1	70	-42	1	1.5	137*	101
c1ccc2oc(SCc3nc4ccccc4s3)nc2c1	122	-42	-41	3.1	139*	138*
O=C(Cc1cccs1)N/N=C/C(Br)=C/c1ccccc1	74	-53	-4	1.4	148*	107
O=C(CC1Oc2ccccc2NC1=O)NCc1ccc(Cl)cc1 (centres undefined)	-14	-5	4	1.1	104	104
COc1ccc(C(=O)Nn2c(SCC(=O)N3CCC(C)CC3)nc3ccccc3c2=O)cc1	31	64*	88*	0.82	42	31
CCCCNC(=O)c1onc(CSc2ccccc2C)c1C(=O)O	0	-8	-8	1.6	108	107
COc1ccc(NC(=O)c2cccc(F)c2)cc1Cl	30	-32	11	2.4	130*	97
Oc1c(C=NCc2ccccc2)sc2ccccc12	11	-48	-2	3.5*	143*	103
CCOC(=O)C1C(c2cccs2)NC(=O)N(C)C1(O)C(F)(F)F (centres undefined)	-10	-5	3	1.1	104	101
COc1ccc(NC(=O)Nc2ncccc2C)cc1	13	-40	9	1.9	139*	96
Brc1ccc(-c2nc(-c3cccnc3)no2)o1	38	-35	13	1.2	132*	92
O=C(N/N=C/c1c(O)ccc2ccccc12)c1[nH]ncc1Br	-72	-10	9	1.1	108	92
CCOC(=O)CNC(=O)CSc1ncnc2c1nnn2-c1ccc(F)cc1	-5	4	10	1.7	97	96
O=C(NCCCc1ccccc1)c1ccccc1	21	-32	-8	2	129*	111
Clc1ccc(-c2cn3cccnc3n2)cc1	16	-35	16	2.3	133*	86
O=C(CSCc1ccccc1Cl)Nc1ccc2c(c1)OCCO2	137*	-7	4	2	107	102
CC1CN/C(=C\C(=O)c2ccc(Cl)cc2)C(=O)N1 (centres undefined)	175*	-27	31	4.7*	125	77
O=C(Cn1cnc2c(oc3ccccc32)c1=O)c1ccccc1	102	-53	-1	2.7	148*	105
CCn1nnnc1SCC(=O)Nc1ccc2c(c1)OCCO2	45	-39	-16	2.4	139*	116
CC(=O)N1C(C(=O)O)CSC1c1ccc(C)cc1 (centres undefined)	10	·	·	4.2*	·	·
O=C(O/N=C1/CCSc2ccccc21)c1ccc(F)cc1	2	-4	-38	1.2	104	135*
CC(=O)NC12CC3CC(C1)CC(C(=O)OCC(=O)Nc1ncc(Cl)c(C)c1Cl)(C3)C2	9	-10	6	1.1	108	99
O=C/C(=C\Nc1ccc(Br)cc1)c1nc2ccccc2o1	14	0	11	0.96	99	94
N#CC(C#N)=NNc1ccc(S(=O)(=O)N2CCCC2)cc1	12	10	4	1.4	91	98
SMILES	APP 5'UTR act	STAT1 inh	STAT3 inh	NF-kB expr up	STAT1 activator	STAT3 act
Cc1ccccc1-c1noc(-c2ccc(O)cc2)n1	156*	-44	17	7.7*	140*	94
CC(C)(C)c1nnc(NC(=S)Nc2ccccc2)s1	92	-41	6	3.6*	140*	96
COc1ccc(-c2csc(Nc3ncccc3C)n2)cc1OC	31	-46	12	1	141*	90
O=C(/C=C\Nc1ccc(Cl)cn1)c1ccc(Br)cc1	123	-39	8	1.6	134*	99
COC(=O)CN(c1ccccc1F)S(=O)(=O)c1ccccc1	8	1	4	1.5	100	100
O=C(Cc1ccc(F)cc1)Nc1cccc(-c2cn3c(n2)SCC3)c1	-9	-8	13	0.69	105	93
Clc1ccc(-n2ncc3c(NCc4ccco4)ncnc32)cc1	128	-55	13	2.7	150*	95

Screening results: PubChem, several laboratories
